In ChEMBL document CHEMBL1122737, “5-[(Aminoalkyl)amino]-substituted anthra[1,9-cd]pyrazol-6(2H)-ones as novel anticancer agents. Synthesis and biological evaluation” (1984):

Legend:
P388 [1] = assay: in vivo for the antitumor activity against P388 leukemia cells at a dose of 100 mg/kg (single injection) and 200 mg/kg (Total); assay type: functional, Mus musculus
How it was run: (§1)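 Murine P388 leukemia, drug given ip on a q04d × 02 schedule (a slightly modified NCI protocol). Dose is listed per injection and as a total. Read-out is % T/C survival. Mice alive at 30 days count as cured and are left out of % T/C. Cured/tested counts are reported.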

P388 [2] = assay: Evaluated in vivo for the antitumor activity against P388 leukemia cells at a dose of 50 mg/kg (single injection) and 100 mg/kg (Total ); assay type: functional, Mus musculus; how it was run: as §1
[3] = Compound was evaluated in vivo for the antitumor activity at a dose of 2.5 mg/kg & 7.5 mg/kg against mammary adenocarcinoma 16C to assess tumor growth delay (T-C); assay type: functional, Mus musculus
How it was run: (§2)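 Mammary adenocarcinoma 16C is implanted sc in mice on day 0. Treatment is iv on days 1, 5 and 9, with dose per injection and total. Tumors are measured in two dimensions three times weekly to give growth delay (T − C, days) and gross log kill. Cured mice are excluded from these calculations.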

[4] = In vivo antitumor activity at a single dose of 2.5 mg/kg & 7.5 mg/kg total against mammary adenocarcinoma 16C
[5] = In vivo antitumor activity at a single dose of 1.25 mg/kg & 3.75 mg/kg total against mammary adenocarcinoma 16C
[6] = Compound was evaluated in vivo for the antitumor activity at a dose of 1.25 mg/kg & 3.75 mg/kg against mammary adenocarcinoma 16C to assess tumor growth delay (T-C).; assay type: functional, Mus musculus; how it was run: as §2
P388 [7] = assay: In vivo antitumor activity against P388 leukemia cells at a dose of 0.75 mg/kg as a single injection and 1.5 mg/kg as a total; assay type: functional, Mus musculus; how it was run: as §1
P388 [8] = assay: In vivo antitumor activity against P388 leukemia cells at a dose of 1.5 mg/kg as a single injection and 3 mg/kg as a total; assay type: functional, Mus musculus; how it was run: as §1
[9] = In vivo antitumor activity at a single dose of 12.5 mg/kg & 37.5 mg/kg total against mammary adenocarcinoma 16C to assess tumor growth delay (T-C); assay type: functional, Mus musculus; how it was run: as §2
P388 [10] = assay: In vivo antitumor activity against P388 leukemia cells at a dose of 25 mg/kg as a single injection and 50 mg/kg as a total; assay type: functional, Mus musculus; how it was run: as §1
[11] = In vivo antitumor activity at a single dose of 12.5 mg/kg & 37.5 mg/kg total against mammary adenocarcinoma 16C; assay type: functional, Mus musculus
How it was run: (§3)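 Mice were inoculated sc with mammary adenocarcinoma 16C on day 0 and given the agent (as the dihydrochloride salt) iv on days 1, 5 and 9. Tumors were measured in two dimensions three times weekly. Tumor growth delay (T − C, days) and gross log kill were derived, with cured mice excluded from these calculations.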

[12] = In vivo antitumor activity at a single dose of 6.5 mg/kg & 18.8 mg/kg total against mammary adenocarcinoma 16C to assess tumor growth delay (T-C); assay type: functional, Mus musculus; how it was run: as §2
P388 [13] = assay: In vivo antitumor activity against P388 leukemia cells at a dose of 12.5 mg/kg (single injection) and 25 mg/kg (Total ); assay type: functional, Mus musculus; how it was run: as §1
L1210 = assay: Antitumor activity against L1210 lymphocytic cells in vitro; assay type: functional; conditions: Mus musculus, read-out: ID50 (the source's name)
[14] = In vivo antitumor activity at a single dose of 6.5 mg/kg & 18.8 mg/kg total against mammary adenocarcinoma 16C; assay type: functional, Mus musculus; how it was run: as §3

For `O=C1c2cccc(O)c2-c2nn(CCNCCO)c3ccc(NCCNCCO)c1c23`, which T/C (P388 [1]) is on record?
The T/C was 221%.

What about the T/C (P388 [2]) of the same compound?
The T/C was 172%.

For `O=C1c2c(O)ccc(O)c2C(=O)c2c(NCCNCCO)ccc(NCCNCCO)c21` [MITOXANTRONE], which T-C [3] is on record?
Its T-C is 4.1 days.

And the Gross kill [4]?
The Gross kill was 1.1.

What about the Gross kill [5] of the same compound?
The Gross kill was 0.8.

And the T-C [6]?
Its T-C is 3 days.

What about the T/C (P388 [7]) of the same compound?
The T/C was 231%.

And the T/C (P388 [8])?
The T/C was 278%.

What does the source list for `O=C1c2c(O)cccc2-c2nn(CCNCCO)c3ccc(NCCNCCO)c1c23` [LOSOXANTRONE]?
T-C [9]: 11.4 days; T/C (P388 [10]): 248%; Gross log kill [11]: 3.1; T-C [12]: 7 days; T/C (P388 [13]): 219%; IC50 (L1210): 5.13 nM; Gross log kill [14]: 1.9
